Key:
[1] = Inhibition of full length HCV 1b Con1 NS3/4A protease using HiLyte Fluor 610 peptide substrate by biochemical FRET assay; set-up: species or system Hepatitis C virus (isolate Con1)
Summary of the method: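 Fluorescence (FRET) protease assay on full-length genotype 1b Con1 HCV NS3/4A with HiLyte Fluor 610 peptide substrate; IC50 from percent inhibition versus concentration by four-parameter sigmoidal non-linear regression.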

Hepatitis C virus = assay: Antiviral activity against HCV Con1 infected in human GS4.1 cells containing HCV Con1 subgenomic replicon assessed as reduction in NS5A protein expression by ELISA method; format: functional, cell-based, Hepacivirus hominis; settings: genotype 1b Con1
Summary of the method: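 Huh-7 cells carrying HCV Con1 subgenomic replicon (GS4.1); replication followed as NS5A protein expression by ELISA; EC50 from 50% inhibition versus concentration data fitted by four-parameter sigmoidal non-linear regression.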

[2] = Cytotoxicity against human GS4.1 cells assessed as induction of cell death; format: cell-based
Summary of the method: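 GS4.1 cells (Huh-7 with Con1 subgenomic replicon); CC50 taken as concentration giving 50% cell death, from death versus concentration data relative to blank control.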

[3] = Intrinsic clearance in rat liver microsomes incubated for 2 hrs; format: ADME; settings: read-out: CLH

IC50 [1] [nM] | EC50 (Hepatitis C virus) [nM] | microsomal CLint [3] [µL/min/mg] | SMILES | CC50 [2] [µM]
19.8 | 8200 | – | COc1ccc2c(OCC[C@@H]3NC(=O)N(C)CCCC/C=C\[C@@H]4C[C@@]4(C(=O)NS(=O)(=O)C4CC4)NC3=O)cc(-c3ccccc3)nc2c1 | > 30
9.6 | 1490 | – | COc1ccc2c(OCC[C@@H]3NC(=O)N(C)CCCC/C=C\[C@@H]4C[C@@]4(C(=O)NS(=O)(=O)C4CC4)NC3=O)cc(-c3nc(C(C)C)cs3)nc2c1F | > 75
1.4 | 145 | – | CCCn1cc(-c2cc(OCC[C@@H]3NC(=O)N(C)CCCC/C=C\[C@@H]4C[C@@]4(C(=O)NS(=O)(=O)C4(C)CC4)NC3=O)c3ccc(OC)c(C)c3n2)cn1 | 62.3
3.3 | 89 | – | CCC1(S(=O)(=O)NC(=O)[C@@]23C[C@H]2/C=C\CCCCN(C)C(=O)N[C@@H](CCOc2cc(-c4nc(C(C)C)cs4)nc4c(Cl)c(OC)ccc24)C(=O)N3)CC1 | 49.3
0.7 | 28.9 | – | C#CC1(S(=O)(=O)NC(=O)[C@@]23C[C@H]2/C=C\CCCCN(C)C(=O)N[C@@H](CCOc2cc(-c4nc(C(C)C)cs4)nc4c(Cl)c(OC)ccc24)C(=O)N3)CC1 | 26.3
33.8 | > 750 | – | C#C[C@@H]1CCCN1S(=O)(=O)NC(=O)[C@@]12C[C@H]1/C=C\CCCCN(C)C(=O)N[C@@H](CCOc1cc(-c3nc(C(C)C)cs3)nc3c(Cl)c(OC)ccc13)C(=O)N2 | 21.2
1.8 | 35 | 14.4 | COc1ccc2c(OCC[C@@H]3NC(=O)N(C)CCCC/C=C\[C@@H]4C[C@@]4(C(=O)NS(=O)(=O)C4(C)CC4)NC3=O)cc(-n3ccc(C(F)(F)F)n3)nc2c1C | 45.8
1.1 | 15.3 | – | COc1ccc2c(OCC[C@@H]3NC(=O)N(C)CCCC/C=C\[C@@H]4C[C@@]4(C(=O)NS(=O)(=O)C4(C)CC4)NC3=O)cc(-n3ccc(C(F)(F)F)n3)nc2c1Cl | 48.8
2.3 | 85 | 9.3 | COc1ccc2c(OCC[C@@H]3NC(=O)N(C)CCCC/C=C\[C@@H]4C[C@@]4(C(=O)NS(=O)(=O)C4(C)CC4)NC3=O)cc(-c3nc(C(C)C)cs3)nc2c1C | 31.9
0.9 | 2.8 | – | COc1ccc2c(O[C@@H]3C[C@H]4C(=O)N[C@]5(C(=O)O)C[C@H]5/C=C\CCCCC[C@H](NC(=O)OC5CCCC5)C(=O)N4C3)cc(-c3csc(NC(C)C)n3)nc2c1 [CILUPREVIR] | 21
0.9 | 44 | 155 | COc1ccc2c(OCC[C@@H]3NC(=O)N(C)CCCC/C=C\[C@@H]4C[C@@]4(C(=O)NS(=O)(=O)C4(C)CC4)NC3=O)cc(-c3nc(C(C)C)cs3)nc2c1 | 6.5
3 | 485 | – | CCn1cc(-c2cc(OCC[C@@H]3NC(=O)N(C)CCCC/C=C\[C@@H]4C[C@@]4(C(=O)NS(=O)(=O)C4(C)CC4)NC3=O)c3ccc(OC)c(C)c3n2)cn1 | 36.7
2.7 | 150 | – | COc1ccc2c(OCC[C@@H]3NC(=O)N(C)CCCC/C=C\[C@@H]4C[C@@]4(C(=O)NS(=O)(=O)C4(F)CC4)NC3=O)cc(-c3nc(C(C)C)cs3)nc2c1Cl | 51.4
1.1 | 43.4 | – | COc1ccc2c(OCC[C@@H]3NC(=O)N(C)CCCC/C=C\[C@@H]4C[C@@]4(C(=O)NS(=O)(=O)C4(C)CC4)NC3=O)cc(-n3ccc(C(C)C)n3)nc2c1Cl | 31

Source: ChEMBL document CHEMBL3608234, “Synthesis and antiviral evaluation of a novel series of homoserine-based inhibitors of the hepatitis C virus NS3/4A serine protease” (Bioorg Med Chem Lett, 2015)
